Measurements as given in ChEMBL document CHEMBL1143237, “Sulfonamide-1,2,4-triazole derivatives as antifungal and antibacterial agents: synthesis, biological evaluation, lipophilicity, and conformational studies” (Bioorg Med Chem, 2008).
≈ marks a conversion by molar mass, not a printed value.

Legend:
[1] = tested on: Aspergillus ochraceus; assay: Antifungal activity against Aspergillus ochraceus ATCC 12066 after 72 hrs by microdilution test; format: functional; conditions: ATCC 12066, 72 h
How it was run: (§1)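 Modified microdilution in malt broth. Spores were washed from malt agar with sterile 0.85% saline containing 0.1% Tween 80 and adjusted to about 1.0 × 10⁵ per well. Compounds were dissolved in DMSO and tested at […] µg/ml. Incubation 72 h at 28 °C. MIC is the lowest concentration with no visible growth under a binocular microscope. MFC by 2 µl subculture and a further 72 h at 28 °C.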

[2] = tested on: Salmonella enteritidis; assay: Antibacterial activity against Salmonella enteritidis ATCC 13076 after 24 hrs by microdilution test; format: functional, Salmonella enterica subsp. enterica serovar Enteritidis; conditions: Salmonella enterica, ATCC 13076, 24 h
How it was run: (§2)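 Broth microdilution in LB medium in 96-well plates. Inoculum 1.0 × 10⁴ CFU per well, from a suspension set to 1.0 × 10⁵ CFU/ml in sterile saline. Compounds at […] µg/ml. Incubation 24 h at 28 °C. MIC is the lowest concentration with no visible growth under a binocular microscope. MBC by subculturing 2 µl into fresh broth for a further 72 h. OD540 read against blank. DMSO negative control.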

[3] = tested on: Talaromyces funiculosus; assay: Antifungal activity against Penicillium funiculosum ATCC 36839 after 72 hrs by microdilution test; format: functional; conditions: ATCC 36839, 72 h; how it was run: as §1
[4] = tested on: Aspergillus niger; assay: Antifungal activity against Aspergillus niger ATCC 6275 after 72 hrs by microdilution test; format: functional; conditions: ATCC 6275, 72 h; how it was run: as §1
[5] = tested on: Aspergillus flavus; assay: Antifungal activity against Aspergillus flavus ATCC 9643 after 72 hrs by microdilution test; format: functional; conditions: ATCC 9643, 72 h; how it was run: as §1
[6] = tested on: Salmonella typhimurium; assay: Antibacterial activity against Salmonella Typhimurium ATCC 13311 after 24 hrs by microdilution test; format: functional, Salmonella enterica subsp. enterica serovar Typhimurium; conditions: Salmonella enterica, ATCC 13311, 24 h; how it was run: as §2
[7] = tested on: Staphylococcus epidermidis; assay: Antibacterial activity against Staphylococcus epidermidis ATCC 12228 after 24 hrs by microdilution test; format: functional; conditions: ATCC 12228, 24 h; how it was run: as §2
[8] = tested on: Trichoderma viride; assay: Antifungal activity against Trichoderma viride IAM 5061 after 72 hrs by microdilution test; format: functional; how it was run: as §1
[9] = tested on: Micrococcus luteus; assay: Antibacterial activity against Micrococcus flavus ATCC 10240 after 24 hrs by microdilution test; format: functional; conditions: ATCC 10240, 24 h; how it was run: as §2
[10] = tested on: Enterobacter cloacae; assay: Antibacterial activity against Enterobacter cloacae after 24 hrs by microdilution test; format: functional; how it was run: as §2
[11] = tested on: Escherichia coli; assay: Antibacterial activity against Escherichia coli ATCC 35210 after 24 hrs by microdilution test; format: functional; conditions: ATCC 35210, 24 h; how it was run: as §2
[12] = tested on: Aspergillus versicolor; assay: Antifungal activity against Aspergillus versicolor ATCC 11730 after 72 hrs by microdilution test; format: functional; conditions: ATCC 11730, 72 h; how it was run: as §1
[13] = tested on: Bacillus cereus; assay: Antibacterial activity against Bacillus cereus ATCC 10907 after 24 hrs by microdilution test; conditions: ATCC 10907, 24 h
[14] = Partition coefficient, log P of the compound; format: physicochemical; conditions: octanol/water
How it was run: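 Calculated, not measured: AlogP, IAlogP, ClogP, Cosmo logP, mlogP, Kowwin and XlogP were computed and averaged.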

MIC [1] | MIC [2] | MIC [3] | MIC [4] | MIC [6] | MIC [7] | MIC [9] | MIC [10] | MIC [11] | MIC [13] | Structure (SMILES) | MFC [1] | MBC [2] | MFC [3] | MFC [4] | MBC [6] | MBC [7] | MBC [9] | MBC [10] | MBC [11] | MBC [13] | other results
100 µg/mL (≈ 201 µM) | 150 µg/mL (≈ 302 µM) | 100 µg/mL (≈ 201 µM) | 100 µg/mL (≈ 201 µM) | 150 µg/mL (≈ 302 µM) | 150 µg/mL (≈ 302 µM) | 150 µg/mL (≈ 302 µM) | 100 µg/mL (≈ 201 µM) | 100 µg/mL (≈ 201 µM) | 150 µg/mL (≈ 302 µM) | CCN(CC)S(=O)(=O)c1cc(OC)c(OC)cc1Cc1n[nH]c(=S)n1-c1ccc(Cl)cc1 | 150 µg/mL (≈ 302 µM) | 150 µg/mL (≈ 302 µM) | 150 µg/mL (≈ 302 µM) | 150 µg/mL (≈ 302 µM) | 150 µg/mL (≈ 302 µM) | 150 µg/mL (≈ 302 µM) | 150 µg/mL (≈ 302 µM) | 100 µg/mL (≈ 201 µM) | 150 µg/mL (≈ 302 µM) | 150 µg/mL (≈ 302 µM) | MFC [5]: 150 µg/mL (≈ 302 µM); MIC [5]: 100 µg/mL (≈ 201 µM); MFC [8]: 100 µg/mL (≈ 201 µM); MIC [8]: 50 µg/mL (≈ 101 µM); MFC [12]: 150 µg/mL (≈ 302 µM); MIC [12]: 100 µg/mL (≈ 201 µM); logP [14]: 3.15
100 µg/mL (≈ 213 µM) | 150 µg/mL (≈ 320 µM) | 100 µg/mL (≈ 213 µM) | 100 µg/mL (≈ 213 µM) | 150 µg/mL (≈ 320 µM) | 150 µg/mL (≈ 320 µM) | 150 µg/mL (≈ 320 µM) | 100 µg/mL (≈ 213 µM) | 100 µg/mL (≈ 213 µM) | 150 µg/mL (≈ 320 µM) | COc1cc(Cc2n[nH]c(=S)n2-c2ccc(Cl)cc2)c(S(=O)(=O)N(C)C)cc1OC | 150 µg/mL (≈ 320 µM) | 150 µg/mL (≈ 320 µM) | 100 µg/mL (≈ 213 µM) | 150 µg/mL (≈ 320 µM) | 150 µg/mL (≈ 320 µM) | 150 µg/mL (≈ 320 µM) | 150 µg/mL (≈ 320 µM) | 100 µg/mL (≈ 213 µM) | 150 µg/mL (≈ 320 µM) | 150 µg/mL (≈ 320 µM) | MFC [5]: 100 µg/mL (≈ 213 µM); MIC [5]: 50 µg/mL (≈ 107 µM); MFC [8]: 100 µg/mL (≈ 213 µM); MIC [8]: 50 µg/mL (≈ 107 µM); MFC [12]: 150 µg/mL (≈ 320 µM); MIC [12]: 100 µg/mL (≈ 213 µM); logP [14]: 2.4
100 µg/mL (≈ 202 µM) | 150 µg/mL (≈ 303 µM) | 100 µg/mL (≈ 202 µM) | 150 µg/mL (≈ 303 µM) | 150 µg/mL (≈ 303 µM) | 150 µg/mL (≈ 303 µM) | 150 µg/mL (≈ 303 µM) | 100 µg/mL (≈ 202 µM) | 150 µg/mL (≈ 303 µM) | 150 µg/mL (≈ 303 µM) | COc1cc(Cc2n[nH]c(=S)n2-c2ccc(Cl)cc2)c(S(=O)(=O)N2CCCC2)cc1OC | 150 µg/mL (≈ 303 µM) | 150 µg/mL (≈ 303 µM) | 150 µg/mL (≈ 303 µM) | 150 µg/mL (≈ 303 µM) | 150 µg/mL (≈ 303 µM) | 150 µg/mL (≈ 303 µM) | 150 µg/mL (≈ 303 µM) | 100 µg/mL (≈ 202 µM) | 150 µg/mL (≈ 303 µM) | 150 µg/mL (≈ 303 µM) | MFC [5]: 150 µg/mL (≈ 303 µM); MIC [5]: 100 µg/mL (≈ 202 µM); MFC [8]: 150 µg/mL (≈ 303 µM); MIC [8]: 150 µg/mL (≈ 303 µM); MFC [12]: 150 µg/mL (≈ 303 µM); MIC [12]: 100 µg/mL (≈ 202 µM); logP [14]: 2.11

More lines, now with the values behind:

Structure (SMILES) | MIC [1] | MIC [2] | MIC [3] | MIC [4] | MIC [6] | MIC [7] | MIC [9] | MIC [10] | MIC [11] | MIC [13] | MFC [1] | MBC [2] | MFC [3] | MFC [4] | MBC [6] | MBC [7] | MBC [9] | MBC [10] | MBC [11] | MBC [13] | other results
O=C(N[C@H](CO)[C@H](O)c1ccc([N+](=O)[O-])cc1)C(Cl)Cl [CHLORAMPHENICOL] |  | 150 µg/mL (≈ 464 µM) |  |  | 150 µg/mL (≈ 464 µM) | 100 µg/mL (≈ 309 µM) | 150 µg/mL (≈ 464 µM) | 150 µg/mL (≈ 464 µM) | 250 µg/mL (≈ 774 µM) | 150 µg/mL (≈ 464 µM) |  | 200 µg/mL (≈ 619 µM) |  |  | 200 µg/mL (≈ 619 µM) | 100 µg/mL (≈ 309 µM) | 200 µg/mL (≈ 619 µM) | 200 µg/mL (≈ 619 µM) | 250 µg/mL (≈ 774 µM) | 200 µg/mL (≈ 619 µM) | 
CN[C@@H]1[C@H](O[C@H]2[C@H](O[C@H]3[C@H](O)[C@@H](O)[C@H](N=C(N)N)[C@@H](O)[C@@H]3N=C(N)N)O[C@@H](C)[C@]2(O)C=O)O[C@@H](CO)[C@H](O)[C@H]1O [STREPTOMYCIN] |  | 50 µg/mL (≈ 86 µM) |  |  | 50 µg/mL (≈ 86 µM) | 150 µg/mL (≈ 258 µM) | 100 µg/mL (≈ 172 µM) | 50 µg/mL (≈ 86 µM) | 100 µg/mL (≈ 172 µM) | 100 µg/mL (≈ 172 µM) |  | 100 µg/mL (≈ 172 µM) |  |  | 100 µg/mL (≈ 172 µM) | 100 µg/mL (≈ 172 µM) | 150 µg/mL (≈ 258 µM) | 100 µg/mL (≈ 172 µM) | 150 µg/mL (≈ 258 µM) | 150 µg/mL (≈ 258 µM) | 
COc1cc(Cc2n[nH]c(=S)n2-c2ccccc2)c(S(=O)(=O)N2CCOCC2)cc1OC | 100 µg/mL (≈ 210 µM) | 150 µg/mL (≈ 315 µM) | 100 µg/mL (≈ 210 µM) | 150 µg/mL (≈ 315 µM) | 150 µg/mL (≈ 315 µM) | 150 µg/mL (≈ 315 µM) | 150 µg/mL (≈ 315 µM) | 100 µg/mL (≈ 210 µM) | 100 µg/mL (≈ 210 µM) | 150 µg/mL (≈ 315 µM) | 150 µg/mL (≈ 315 µM) | 150 µg/mL (≈ 315 µM) | 150 µg/mL (≈ 315 µM) | 150 µg/mL (≈ 315 µM) | 150 µg/mL (≈ 315 µM) | 150 µg/mL (≈ 315 µM) | 150 µg/mL (≈ 315 µM) | 100 µg/mL (≈ 210 µM) | 150 µg/mL (≈ 315 µM) | 150 µg/mL (≈ 315 µM) | MFC [5]: 150 µg/mL (≈ 315 µM); MIC [5]: 100 µg/mL (≈ 210 µM); MFC [8]: 150 µg/mL (≈ 315 µM); MIC [8]: 100 µg/mL (≈ 210 µM); MFC [12]: 150 µg/mL (≈ 315 µM); MIC [12]: 100 µg/mL (≈ 210 µM); logP [14]: 1.57
